Bioassay records from PubChem BioAssay.
Shown are actives, neighbours in structure and some others; about 1.6% of the full set was active somewhere.
SR-BI DiI inh: mouse SR-BI HDL lipid transfer inhibition; Q61009; inhibition, % at 12.5 µM; 320,000 compounds, 0.96% hits; AID 488896; ldlA[mSR-BI] CHO cells, DiI-HDL uptake fluorescence, 3 h;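 active = mean replicate inhibition of at least 70% and a set share of replicates each scoring 70 or more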;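 also: 0% = median of neutral control wells and 100% = median of positive control wells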
Target sequence (Q61009 whole entry, looked up): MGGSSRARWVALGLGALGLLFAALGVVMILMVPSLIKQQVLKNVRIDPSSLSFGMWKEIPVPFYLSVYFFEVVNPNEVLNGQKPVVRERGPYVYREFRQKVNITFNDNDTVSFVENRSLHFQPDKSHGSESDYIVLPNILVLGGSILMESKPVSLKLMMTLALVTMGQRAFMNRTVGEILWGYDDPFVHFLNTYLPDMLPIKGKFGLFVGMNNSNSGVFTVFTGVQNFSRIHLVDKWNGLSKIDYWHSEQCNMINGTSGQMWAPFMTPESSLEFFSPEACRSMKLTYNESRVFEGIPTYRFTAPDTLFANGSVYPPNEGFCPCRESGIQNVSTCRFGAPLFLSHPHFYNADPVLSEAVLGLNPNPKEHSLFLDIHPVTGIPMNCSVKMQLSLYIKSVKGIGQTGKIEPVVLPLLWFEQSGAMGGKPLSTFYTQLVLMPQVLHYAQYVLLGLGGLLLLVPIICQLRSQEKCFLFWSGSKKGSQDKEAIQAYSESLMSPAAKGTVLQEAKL
SR-BI DiI-HDL act: activators of SR-BI mediated HDL lipid uptake; activation, % at 12.5 µM; 320,000 compounds, 0.096% hits; CHO ldlA[mSR-BI] cells, DiI-HDL uptake fluorescence, 3 h; 100 = double the neutral-control signal;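 active = mean replicate activation of at least 60% and every replicate at or above 60%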;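 also: 0% = median plate neutral-control signal and 100% = twice that signal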
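Material: SR-BI-overexpressing, LDLR-lacking CHO cells; schedule: compound exposure 3 h, 37 °C; reagent: DiI-labelled HDL at 10 µg/mL final; technique: bottom-read fluorescence, 550/595 nm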
TAG inh: triacylglycerol accumulation inhibition; H9c2 cells, Nile Red lipid (TAG) fluorescence; cells loaded with 200 µM oleic acid; inhibition, % at 12.5 µM; 230,000 compounds, 0.66% hits; AID 651582;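 active = pattern-corrected inhibition of lipid staining of at least 50% with the nuclear-stain viability signal not falling by more than 50%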;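 also: 0% = DMSO wells and 100% = triacsin C control wells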
A1 inh: inhibitors of the anti-apoptotic protein A1, read as caspase activation; 330,000 compounds, 0.066% hits; caspase activation, % (no concentration beside the values); MEF A1-2A-BIM cells, Caspase-Glo 3/7 luminescence, 3 h; percent of clofoctol response, vehicle zero;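 active = over half of replicate activation scores above 10%, or exactly half above 10 with the replicate mean above 10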
Vif imaging: HIV Vif inhibition | inhibition, % at 7.49 µM | 340,000 compounds, 0.35% hits | HEK293T cells, Vif self-association by quenched fluorescence, imaging, 24 h; in the data active = inhibition above about 50%, passing the limit was not always enough
* hit, by the source's call; i = inactive; . = not tested or not shown.

SMILES | SR-BI DiI inh | SR-BI DiI-HDL act | TAG inh | A1 inh | Vif imaging
COc1cccc(CC(=O)Nc2ccccc2C(=O)N2CCOCC2)c1 | -71 | 71* | . | 0 | 5
O=C1CN(C(=O)COc2ccc(Br)cc2)c2ccccc2N1 | 12 | -12 | -2 | 1 | -14
COc1ccc(NC(=O)Nc2ccc3c(c2)CC(=O)N([C@H](C)CO)C[C@@H](C)[C@H](CN(C)C(=O)Nc2ccccc2)O3)cc1 | 70* | -70 | -49 | 1 | 8
Nc1c2c(nc3ccccc13)CCCC2 | -13 | 13 | 12 | 0 | -4
CN(c1cccc(NC(=O)CN(c2ccc(F)cc2)S(C)(=O)=O)c1)S(C)(=O)=O | -11 | 11 | 1 | 0 | 10
C/C(=N\Nc1nc(C)c(C)s1)c1ccc([N+](=O)[O-])cc1 | 81* | -81 | 3 | -1 | 11
C/C(CC(=O)Nc1ccccn1)=N\NC(=O)c1ccccc1O | 73* | -73 | . | 0 | 3
COc1ccc(S(=O)(=O)N2CCC(C(=O)NCCC(=O)NCc3cccnc3)CC2)cc1 | . | . | 12 | . | -1
COCC(C)n1c(SCC(=O)NC(=O)NCc2ccccc2)nc2ccccc2c1=O (configuration not stated) | 5 | -5 | 3 | 0 | -23
Cc1nc(N2CCC(C)CC2)c2c(C)c(C(=O)Nc3ccc(C(F)(F)F)cc3)sc2n1 | 75* | -75 | 4 | 1 | -20
CCC1(CC(C)C)SC(N)=NC1=O (configuration not stated) | -9 | 9 | 1 | . | -5
CCCN(CCC)CCCNC(=O)c1cc2cc3ccc(OC)cc3nc2o1 | 30 | -30 | 6 | 2 | .
O=C(NC(=S)Nc1ccc(NC(=O)c2ccccc2)cc1)c1ccc(F)cc1 | 47 | -47 | . | -2 | 51*
CN(C)CCCN(C(=O)c1ccc(S(=O)(=O)N2CCc3ccccc3C2)cc1)c1nc2c(F)cccc2s1 | -5 | 5 | 23 | -1 | -4
COc1ccc(CNC(=O)CN2C(=O)NC(c3ccccc3)(c3ccccc3)C2=O)cc1 | -10 | 10 | 14 | 0 | 110*
CN(C)c1ccc(C2CC(=O)C=C(Nc3ccccc3N)C2)cc1 (configuration not stated) | . | . | 4 | -1 | 5
NC(=S)n1[nH]c(-c2ccc([N+](=O)[O-])cc2)c(N=Nc2ccc(Cl)cc2)c1=O | 104* | -104 | 12 | . | -12
Cc1cc(F)ccc1NCc1ccc([N+](=O)[O-])cc1 | 5 | -5 | -5 | 1 | 26
COc1ccc(OC)c(C2C3=C(COC3=O)Nc3cc4c(cc32)OCO4)c1 (configuration not stated) | -11 | 11 | . | . | 72*
COc1ccc(NC(=O)c2sc3nc(-c4cccnc4)ccc3c2N)cc1OC | 74* | -74 | 3 | 0 | i
CC(C)CN(CC(C)C)C(=O)CCCC(=O)N(CC(C)C)CC(C)C | 20 | -20 | 10 | 0 | 4
NC(=O)C1CCN(Cc2nc3cc(C(F)(F)F)ccc3c(=O)[nH]2)CC1 | -15 | 15 | -9 | 0 | 0
CCC(C)NC(=O)Cn1c(=O)n(-c2ccccc2)c(=O)c2ccc(C(=O)NCc3ccco3)cc21 (configuration not stated) | -1 | 1 | 5 | 0 | 61*
Cc1cc(C(=O)NCC(=O)O)c(C)o1 | -40 | 40 | . | -1 | 115*
CCOC(=O)c1csc(NC(=O)c2ccccc2)n1 | -15 | 15 | 4 | -1 | 0
SMILES | SR-BI DiI inh | SR-BI DiI-HDL act | TAG inh | A1 inh | Vif imaging
O=C(CCCn1nnnc1CN1CCOCC1)N1CCN(c2ccccc2F)CC1 | -14 | 14 | 6 | 0 | 15
Cc1ccc(C(=O)Nc2ncccc2O)cc1S(=O)(=O)N1CCCCC1 | -2 | 2 | 2 | 0 | .
COc1cc2c(c(OC)c1OC)-c1ccc(SC)c(=O)cc1C(NC(=O)c1ccccc1)CC2 (configuration not stated) | -3 | 3 | 27 | . | -10
O=C(Cn1c(=O)oc2cc(S(=O)(=O)N3CCCCC3)ccc21)N1CCc2ccccc21 | -1 | 1 | 8 | 0 | 53*
CC(C)n1c(-c2ccc(N(C)C)cc2)nc2ccccc21 | 88* | -88 | -24 | 0 | .
Clc1ccc(OCc2noc(-c3ccsc3)n2)c(Cl)c1 | -10 | 10 | -10 | 0 | 4
Cc1[nH]n(-c2ccccc2)c(=O)c1/C=N/NC(=O)c1cccc(F)c1 | 132* | -132 | . | -1 | -33
CCN1C(=O)[C@H]2[C@@H](c3ccc(-c4cccc(Cl)c4)c(OC)c3)N[C@@](CC(C)C)(C(=O)OC)[C@H]2C1=O | 36 | -36 | 70* | 1 | 2
CCc1ccc2c(c1)C(c1ccc([N+](=O)[O-])cc1)=NNC(c1ccc(C)cc1)=N2 | 75* | -75 | . | 1 | -7
COc1cc(/C=C2/SC(=Nc3ccc(O)cc3)NC2=O)ccc1O | . | . | 59* | 3 | -1
COc1cc(/C=N/NC(=O)CCC(=O)NC2CCCCC2)ccc1C | -16 | 16 | -9 | 0 | 51*
O=[N+]([O-])c1ccc(NN=Cc2ccccc2O)nc1 | 88* | -88 | 3 | . | 8
Cc1ccc(O)c(NC(=O)/C=C/C(=O)O)c1 | -9 | 9 | -5 | 0 | -10
CCOc1cc(/C=N/Nc2cc(C)nc(-n3nc(C)cc3C)n2)ccc1O | . | . | 68* | 8.6* | 0
NC(=O)c1cccc(-c2ccnc3c2CC(C(=O)NCc2ccc(F)c(F)c2)O3)c1 (configuration not stated) | . | . | 5 | . | 4
O=C(N/N=C/c1ccc[nH]1)c1cc(-c2ccc(Cl)cc2)nc2ccccc12 | 93* | -93 | 5 | 0 | -3
COc1cccc(CN2CCc3ccc(NC(=O)CCc4ccc(C)cc4)cc3C2)c1O | 64 | -64 | . | . | -4
OC(c1cc(C(F)(F)F)nc2c(Cl)cc(Cl)cc12)C1CCCCN1 (configuration not stated) | -66 | 66* | . | 2 | 9
COc1cc(/C=C(/C#N)c2ccc(F)cc2)ccc1Oc1ccc([N+](=O)[O-])cn1 | 85* | -85 | . | 0 | 1
COc1cc2ccccc2cc1C(=O)NNC(=O)c1ccccc1O | 129* | -129 | 0 | 0 | -7
CCC1CN(C(=O)NCc2ccc(C)cc2)c2cc(C)ccc2O1 (configuration not stated) | 78* | -78 | . | -1 | -7
Cc1nc2c(ccc3nc(NC(=O)c4ccc5c(c4)OCCO5)sc32)s1 | 75* | -75 | . | -4 | -4
O=C(N/N=C/c1ccncc1)c1sc2ccccc2c1Cl | 21 | -21 | . | 0 | 1
Cc1cc(C)c(S(=O)(=O)N2CCN(S(=O)(=O)N3CCOCC3)CC2)c(C)c1 | -9 | 9 | . | 1 | 68*
COc1cc2c(cc1NC(=O)c1cccc(Br)c1)CCCC2 | 73* | -73 | 27 | 1 | 16
